Sampled rows, rich in hits. Any-hit rate of the full collection: about 3.1%.
PAX8 reporter: lowers PAX8-driven luciferase in RMG-I cells; inhibition, % at 12.6 µM; RMG-I TPO-luciferase reporter, SteadyGlo, 24 h; 1.2% of 360,000 active;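 active = mean replicate inhibition at least 60% with every replicate also reaching 60%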;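 also: luciferase light reporting Pax8 driven TPO promoter activity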
PGC1a acetyl inh: lowers PGC1a acetylation signal in U2OS cells; AlphaScreen anti-acetyl-lysine; with virally co-expressed GCN5 acetyltransferase; inhibition, % at 15.6 µM; 0.17% of 350,000 active;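 active = every replicate shows inhibition of at least 40%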
FN deposit inh: fibronectin deposition inhibition. AH1F fibroblasts, Alexa488-fibronectin deposition fluorescence, overnight. AID 743247. 0.086% of 350,000 active. inhibition, % at 12.6 µM;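 active = mean inhibition across replicates of 30% or more, regardless of how many single replicates reach that level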
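test system = AH1F fibroblasts assembling fluorescent fibronectin matrix | quantity = 10000 AH1F cells per well | buffer or medium = DMEM plus 2% serum, read in PBS | doses = single dose, pinned | incubation = 1 h cell attachment, overnight exposure to compound and label | detection = fluorescence at 485 nm excitation, 525 nm emission | read-out basis = inhibition from reduced deposited-fibronectin fluorescence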
Env fusion inh: inhibitors of HIV Env-mediated cell fusion | HeLa-JRFL Env/CEM21 cell fusion, luciferase | inhibition, % at 12.3 µM | 1.1% of 360,000 active | AID 651610;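 active = mean replicate inhibition score of at least 50 and every replicate individually at or above 50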
EWS-Fli block: EWS/Fli transcriptional activity inhibition; A673 NR0B1-luciferase reporter, viability-normalised; inhibition, % at 12.6 µM; 0.67% of 350,000 active;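 active = mean inhibition of at least 50% after viability correction, with every replicate also passing that limit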;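 also: firefly luciferase signal divided by Alamar Blue viability fluorescence both relative to DMSO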
FGF22 binding: FGF22 (human) thermal shift binding | Q9HCT0 | 1.5% of 340,000 active | recombinant FGF22 thermal shift, SYPRO orange fluorescence; percent of sucrose octasulfate shift, DMSO zero | activity (Tm shift, normalised), % at 9.99 µM;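 active = mean Tm shift, scaled 0 neutral to 100 positive control, at about 1.3% or above, every replicate too, limit read from the data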
Target sequence (Q9HCT0 whole entry, looked up): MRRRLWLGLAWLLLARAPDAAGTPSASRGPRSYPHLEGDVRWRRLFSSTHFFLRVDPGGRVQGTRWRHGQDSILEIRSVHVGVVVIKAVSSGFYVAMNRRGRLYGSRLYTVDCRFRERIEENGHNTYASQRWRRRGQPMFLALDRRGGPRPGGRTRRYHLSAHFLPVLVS
A number is an active result; – = inactive; ? = inconclusive; · = not tested or not shown; ! = not confirmed by another sample; [ ] = dose if it differs, or a comment.

SMILES	PAX8 reporter	PGC1a acetyl inh	FN deposit inh	Env fusion inh	EWS-Fli block	FGF22 binding
C[C@@H]1CN([C@@H](C)CO)C(=O)c2ccccc2-c2ccccc2CO[C@@H]1CN(C)C(=O)C1CC1	–	–	–	–	–	–
C[C@@H]1CN([C@@H](C)CO)C(=O)c2cc(NS(=O)(=O)c3ccc(Cl)cc3)ccc2O[C@@H](C)CCCCO[C@@H]1CN(C)Cc1ccc(C(F)(F)F)cc1	–	–	–	–	–	–
CC(C)(C)n1nnnc1C(c1cccnc1)N1CCN(C2CCCCC2)CC1 (stereo unspecified)	·	–	–	65.0	·	·
CC1(C)CC(=O)C=C(N2CCNCC2)C1	–	–	–	–	·	·
O=C(Cn1cnc2ccccc21)N/N=C/c1ccccc1	–	·	–	–	–	43
CC(C)(C)[C@@H]1C=C(C(=O)Nc2ccccc2)O[C@H](OCc2ccc(CO)cc2)C1	–	–	–	97	–	–
CC[C@@]1(C(=O)OC)N[C@H](CN(C)C(=O)Nc2ccc(C(F)(F)F)cc2)[C@@H]2C(=O)N(Cc3ccccc3)C(=O)[C@@H]21	–	–	·	85	–	–
Cc1noc(C)c1S(=O)(=O)N(C)C[C@H]1OCCCC[C@H](C)Oc2ccc(NS(=O)(=O)c3cccs3)cc2C(=O)N([C@@H](C)CO)C[C@@H]1C	–	–	·	–	–	–
COc1ccc(/C=C/C(=O)Nc2cc(S(=O)(=O)N3CCCCC3)ccc2N2CCCCC2)cc1OC	–	·	–	–	·	·
Cc1ccc(S(=O)(=O)Nc2ccc3c(c2)C(=O)N([C@H](C)CO)C[C@@H](C)[C@@H](CN(C)Cc2ccc(C(F)(F)F)cc2)OCCCC[C@H](C)O3)cc1	95.7	–	–	?	–	–
COc1cccc(S(=O)(=O)N(C)C[C@@H]2OCc3ccccc3-c3c(n(C)c4ccccc34)C(=O)N([C@@H](C)CO)C[C@H]2C)c1	–	–	–	–	–	·
O=C(CCNS(=O)(=O)c1cccc2nonc12)NC1CCCc2ccccc21 (stereo unspecified)	·	–	36	–	·	·
C[C@H](CO)N1C[C@H](C)[C@H](CN(C)Cc2ccccn2)Oc2ncc(C#CC(C)(C)O)cc2C1=O	–	–	·	–	–	–
CCCCCn1c(SCC(=O)OCC)nc2cc(C(=O)N3CCC(C(N)=O)CC3)ccc2c1=O	–	–	–	–	·	·
C(=N\Nc1nncc2ccccc12)/c1ccccn1	–	–	–	84	–	–
Cc1c(Cl)cccc1NC(=O)Cn1cc(C(F)(F)F)cc(Cl)c1=O	–	·	–	–	–	–
C=CC[C@@H](CC(=O)N(CCO)Cc1ccccc1)C(=O)N[C@@H](COC(=O)[C@@H](CC=C)CC(=O)OC(C)(C)C)Cc1c[nH]c2ccccc12	63	–	–	–	–	·
C[C@@H]1CN([C@@H](C)CO)C(=O)c2c(c3ccccc3n2C)-c2ccccc2CO[C@H]1CN(C)S(=O)(=O)c1cccc(F)c1	86.8	–	–	–	–	·
CN(CC1CCCO1)S(=O)(=O)c1ccc(C(=O)Nc2nc3cc4c(cc3s2)OCO4)cc1 (stereo unspecified)	–	·	·	57	–	–
CC1CCc2c(sc3ncnc(N4CCOCC4)c23)C1 (stereo unspecified)	·	·	–	92.2	·	·
CS(=O)(=O)c1ccc(Cl)c(NC(=O)Cc2c(Cl)cccc2Cl)c1	–	–	–	–	–	–
CC[C@]12c3[nH]c4ccccc4c3CCN1C(=O)C(CC(=O)NCC13CC4CC(CC(C4)C1)C3)C[C@@H]2C(=O)N1CCN(C(=O)C2CC2)CC1 (stereo partly specified)	–	·	–	99.7	–	–
CS(=O)(=O)N1CCN(CCN2C(=O)c3cccc4cccc(c34)C2=O)CC1	–	·	–	–	–	45
Cc1ccc(NC(=O)C2CCCN2C(=O)NC2CCCCC2)cc1F (stereo unspecified)	–	·	–	–	–	43
O=C(NCCCN1CCOCC1)c1ccc(Br)cc1	·	–	·	·	·	·
SMILES	PAX8 reporter	PGC1a acetyl inh	FN deposit inh	Env fusion inh	EWS-Fli block	FGF22 binding
CC(C)CCNC(=O)NC(=O)COC(=O)CCN=C1NS(=O)(=O)c2ccccc21	–	–	–	–	–	44
CC(C)(CO)CNC(=O)CCc1nnc(Cc2ccc(-c3ccccc3)cc2)o1	–	–	–	–	–	–
COCc1[nH]nc2c1C(c1ccc(F)cc1)N(c1ccc(OC)cc1)C2=O (stereo unspecified)	–	·	–	–	–	43.3
COc1ccc(CN(CCN(C)C)c2ccccn2)cc1	82.8!	–	–	–	–	–
Cc1nc2ccccc2n1CC(=O)NN	–	·	–	–	–	–
C=C1C2(C(=O)Nc3ccc(SC(F)F)cc3)CCC(C2)C1(C)C (stereo unspecified)	98	·	–	·	–	–
CCCN(C)C[C@@H]1Oc2ncc(C#CCC(C)C)cc2C(=O)N([C@H](C)CO)C[C@H]1C	–	–	–	–	–	–
CCC(=O)N1C[C@H](C)[C@@H](OC)CN(C)C(=O)c2ccc(NC(=O)c3ccccc3)cc2OC[C@@H]1C	–	–	–	–	–	–
Cc1ccc(S(=O)(=O)Nc2ccc3c(c2)CC(=O)N([C@H](C)CO)C[C@H](C)[C@H](CN(C)S(C)(=O)=O)O3)cc1	–	–	–	–	–	–
O=[N+]([O-])c1cc(Cl)c(O)c2ncccc12	–	–	–	–	–	·
CC1(C)CC(N2CCN(c3ccccc3)CC2)=CC(=[N+]2CCCC2)C1	·	–	–	81	·	·
COCC(=O)N1C[C@@H]2[C@H](c3ccccc31)[C@H](CO)N2Cc1ccccc1Cl	–	–	·	·	–	–
CCN(CC)c1ccc(C(=O)NNC(=O)CCl)cc1	–	–	–	–	–	44.2
CC(C)CC#Cc1cnc2c(c1)C(=O)N([C@@H](C)CO)C[C@H](C)[C@@H](CN(C)Cc1ccccc1)O2	·	–	–	–	–	–
C[C@H](CO)N1C[C@H](C)[C@H](CN(C)CC2CC2)Oc2cc(C#Cc3cccnc3)ccc2S1(=O)=O	·	–	·	–	–	·
C[C@@H]1CN([C@@H](C)CO)C(=O)c2cc(NS(=O)(=O)c3ccc(Cl)cc3)ccc2O[C@@H](C)CCCCO[C@@H]1CN(C)S(=O)(=O)c1ccc(Cl)cc1	–	–	–	–	–	–
CCN(CC)c1ccc(NC(=O)CCCCC(=O)Nc2ccc(N(CC)CC)cc2)cc1	–	·	–	61.2	?	–
Cc1cc(C)c(C)c(S(=O)(=O)NCC(=O)O)c1C	–	–	–	–	·	·
COCc1cc(C)nc(SCC(=O)Nc2nc(C)cs2)c1C#N	–	–	–	–	62	–
C[C@H](CO)N1C[C@H](C)[C@@H](CN(C)CC2CCCC2)Oc2cc(C3=CCCCC3)ccc2S1(=O)=O	–	–	·	56.3[16.7 µM]	–	–
CCCc1cc(=O)oc2c3c(cc(OCC(=O)N[C@@H](C)C(=O)O)c12)OC(C)(C)CC3	–	–	–	–	–	–
CC(C)CNS(=O)(=O)c1ccc(CCC(=O)N2CCN(Cc3ccc4c(c3)OCO4)CC2)cc1	·	–	–	79	·	·
C[C@@H]1CN([C@H](C)CO)C(=O)c2cccc(NC(=O)Nc3cccc4ccccc34)c2O[C@@H]1CN(C)C(=O)Nc1ccc(C(F)(F)F)cc1	–	–	·	–	–	–

Screening results from PubChem.
